From ChEMBL document CHEMBL1123266, “Antibacterial activity of phosphono dipeptides related to alafosfalin” (J Med Chem, 1986)
≈ marks a conversion by molar mass, not a printed value.

Legend:
Escherichia coli [1] = test: Concentration (IC50) to inhibit the growth of Escherichia coli.; assay type: functional, organism-based
Outline: (§1)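 Broth dilution in a defined liquid peptide medium lacking antagonists of small peptide mimetics. Inocula were overnight cultures grown in this medium at 37 °C and diluted to about 4 × 10^6 cfu/mL. Compound was tested as a doubling dilution series, final 0.065–512 μg/mL, incubated overnight at 37 °C. Turbidity was read, and IC50 is the concentration reducing 24-h growth to 50% of control.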

Klebsiella aerogenes [2] = test: Minimum inhibitory concentration (MIC) to control the growth of Klebsiella aerogenes strain PCM 2063; assay type: functional
Outline: (§2)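 Doubling dilutions of compound were made in a defined liquid peptide medium free of peptide-mimetic antagonists, final 0.065–512 μg/mL. The inoculum was an overnight 37 °C culture diluted to about 4 × 10^6 cfu/mL, incubated overnight at 37 °C. Non-turbid samples were subcultured (0.1 mL) onto solid peptide-medium agar and incubated overnight at 37 °C to assign MIC.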

Bacillus subtilis [3] = test: Concentration (IC50) to inhibit the growth of Bacillus subtilis; assay type: functional, organism-based; outline: as §1
Staphylococcus aureus [4] = test: Concentration (IC50) to inhibit the growth of Staphylococcus aureus.; assay type: functional, organism-based; outline: as §1
Escherichia coli [5] = test: Minimum inhibitory concentration (MIC) to control the growth of Escherichia coli strain PCM 2057; assay type: functional; outline: as §2
Serratia marcescens [6] = test: Concentration (IC50) to inhibit the growth of Serratia marcescens.; assay type: functional, organism-based; outline: as §1
Klebsiella aerogenes [7] = test: Concentration (IC50) to inhibit the growth of Klebsiella aerogenes.; assay type: functional, organism-based; outline: as §1
Enterococcus faecalis [8] = test: Concentration (IC50) to inhibit the growth of Streptococcus faecalis.; assay type: functional, organism-based; outline: as §1
Serratia marcescens [9] = test: Compound was evaluated for its minimum inhibitory concentration (MIC) to control the growth of Serratia marcescens strain PCM 549.; assay type: functional; outline: as §2
Enterococcus faecalis [10] = test: Minimum inhibitory concentration (MIC) to control the growth of Streptococcus faecalis strain PCM 896; assay type: functional; outline: as §2
Staphylococcus aureus [11] = test: Minimum inhibitory concentration (MIC) to control the growth of Staphylococcus aureus strain PCM 2054.; assay type: functional; outline: as §2
Bacillus subtilis [12] = test: Minimum inhibitory concentration (MIC) to control the growth of Bacillus subtilis strain PCM 1949.; assay type: functional; outline: as §2
Bacillus subtilis [13] = test: Compound was evaluated for its minimum inhibitory concentration (MIC) to control the growth of Bacillus subtilis strain PCM 1949.; assay type: functional; outline: as §2
Staphylococcus aureus [14] = test: Compound was evaluated for its concentration (IC50) to inhibit the growth of Staphylococcus aureus.; assay type: functional, organism-based; outline: as §1
Staphylococcus aureus [15] = test: Compound was evaluated for its minimum inhibitory concentration (MIC) to control the growth of Staphylococcus aureus strain PCM 2054.; assay type: functional; outline: as §2
Serratia marcescens [16] = test: Minimum inhibitory concentration (MIC) to control the growth of Serratia marcescens strain PCM 549.; assay type: functional; outline: as §2
Escherichia coli [17] = test: Compound was evaluated for its minimum inhibitory concentration (MIC) to control the growth of Escherichia coli strain PCM 2057.; assay type: functional; outline: as §2
Serratia marcescens [18] = test: Compound was evaluated for its concentration (IC50) to inhibit the growth of Serratia marcescens.; assay type: functional, organism-based; outline: as §1

| MIC (Klebsiella aerogenes [2]) | MIC (Escherichia coli [5]) | MIC (Serratia marcescens [9]) | MIC (Enterococcus faecalis [10]) | MIC (Staphylococcus aureus [11]) | MIC (Bacillus subtilis [12]) | MIC (Bacillus subtilis [13]) | MIC (Staphylococcus aureus [15]) | MIC (Serratia marcescens [16]) | MIC (Escherichia coli [17]) | SMILES | IC50 (Escherichia coli [1]) | IC50 (Bacillus subtilis [3]) | IC50 (Staphylococcus aureus [4]) | IC50 (Serratia marcescens [6]) | IC50 (Klebsiella aerogenes [7]) | IC50 (Enterococcus faecalis [8]) | IC50 (Staphylococcus aureus [14]) | IC50 (Serratia marcescens [18]) |
| --- | --- | --- | --- | --- | --- | --- | --- | --- | --- | --- | --- | --- | --- | --- | --- | --- | --- | --- |
| > 512 µg/mL | > 512 µg/mL | > 512 µg/mL | > 512 µg/mL | 128 µg/mL (≈ 484 µM) | > 512 µg/mL |  |  |  |  | CC(C)CC(N)C(=O)NC(C1CC1)P(=O)(O)O (configuration not stated) | > 512 µg/mL | > 512 µg/mL | 83 µg/mL (≈ 314 µM) | > 512 µg/mL | > 512 µg/mL | > 512 µg/mL |  |  |
| > 512 µg/mL | > 512 µg/mL | > 512 µg/mL | > 512 µg/mL |  |  | > 512 µg/mL | > 512 µg/mL |  |  | CC(N)C(=O)NC(Cc1ccccc1)P(=O)(O)O (configuration not stated) | > 512 µg/mL | 6.8 µg/mL (≈ 25 µM) |  | 14 µg/mL (≈ 51.4 µM) | > 512 µg/mL | > 512 µg/mL | 333 µg/mL (≈ 1220 µM) |  |
| > 512 µg/mL | > 512 µg/mL |  | > 512 µg/mL | > 512 µg/mL | > 512 µg/mL |  |  | > 512 µg/mL |  | CC(N)C(=O)NC(C1CCC1)P(=O)(O)O (configuration not stated) | > 512 µg/mL | > 512 µg/mL | > 512 µg/mL | > 512 µg/mL | > 512 µg/mL | > 512 µg/mL |  |  |
| > 512 µg/mL | > 512 µg/mL |  | > 512 µg/mL | > 512 µg/mL | 512 µg/mL (≈ 1920 µM) |  |  | > 512 µg/mL |  | CC(C)CC(N)C(=O)NC(C(C)C)P(=O)(O)O (configuration not stated) | 282 µg/mL (≈ 1060 µM) | 179 µg/mL (≈ 672 µM) | 32 µg/mL (≈ 120 µM) | > 512 µg/mL | 0.065 µg/mL (≈ 0.244 µM) | 410 µg/mL (≈ 1540 µM) |  |  |
| > 512 µg/mL |  |  | > 512 µg/mL | > 512 µg/mL | > 512 µg/mL |  |  | 64 µg/mL (≈ 326 µM) | 8 µg/mL (≈ 40.8 µM) | CC(N)C(=O)NC(C)P(=O)(O)O (configuration not stated) | 0.22 µg/mL (≈ 1.12 µM) | 512 µg/mL (≈ 2610 µM) | 58 µg/mL (≈ 296 µM) | 0.6 µg/mL (≈ 3.06 µM) | 64 µg/mL (≈ 326 µM) | 30 µg/mL (≈ 153 µM) |  |  |
| > 512 µg/mL | > 512 µg/mL |  | > 512 µg/mL | > 512 µg/mL | > 512 µg/mL |  |  | > 512 µg/mL |  | CC(C)CC(N)C(=O)NC(C1CCC1)P(=O)(O)O (configuration not stated) | > 512 µg/mL | > 512 µg/mL | > 512 µg/mL |  | > 512 µg/mL | 230 µg/mL (≈ 826 µM) |  | > 512 µg/mL |
